Assay results as given in ChEMBL document CHEMBL1275561, “In vitro activities of doripenem, a new broad-spectrum carbapenem, against recently collected clinical anaerobic isolates, with emphasis on the Bacteroides fragilis group” (2008).
Values after ≈ are worked out from the molar mass of the structure shown.

Tests used:
Assay type in all cases: functional
[1] = system: Parabacteroides distasonis; assay: Antimicrobial activity against Bacteroides distasonis by agar dilution method
In short: (§1)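 CLSI agar dilution on enriched brucella agar (5% lysed defibrinated sheep blood, 1 μg/ml vitamin K1), with drug plates made on the test day. Log-phase cells were adjusted to 0.5 McFarland, and about 10^5 CFU/spot was delivered by Steers replicator. Plates were incubated anaerobically at 37°C for 48 h. MIC was the lowest concentration giving a marked growth change versus the control plate. Controls were B. fragilis ATCC 25285 and B. thetaiotaomicron ATCC 29741.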

[2] = system: Bacteroides caccae; assay: Antimicrobial activity against Bacteroides caccae assessed as resistant isolates by agar dilution method
In short: (§2)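 CLSI agar dilution on enriched brucella agar (5% lysed defibrinated sheep blood, 1 μg/ml vitamin K1), plates made on test day. Log-phase inocula adjusted to 0.5 McFarland; about 10^5 CFU/spot by Steers replicator. Incubated anaerobically at 37°C for 48 h. MIC was the lowest concentration giving a marked change in growth versus the drug-free control plate. Resistance rates used CLSI anaerobe breakpoints. Controls were B. fragilis ATCC 25285 and B. thetaiotaomicron ATCC 29741.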

[3] = system: Bacteroides caccae; assay: Antimicrobial activity against Bacteroides caccae by agar dilution method; in short: as §1
[4] = system: Parabacteroides distasonis; assay: Antimicrobial activity against Bacteroides distasonis assessed as resistant isolates by agar dilution method; in short: as §2
[5] = system: Bacteroides fragilis; assay: Antimicrobial activity against Bacteroides fragilis by agar dilution method; in short: as §1
[6] = system: Bacteroides fragilis; assay: Antimicrobial activity against Bacteroides fragilis assessed as resistant isolates by agar dilution method; in short: as §2
[7] = system: Bacteroides ovatus; assay: Antimicrobial activity against Bacteroides ovatus by agar dilution method; in short: as §1
[8] = system: Bacteroides ovatus; assay: Antimicrobial activity against Bacteroides ovatus assessed as resistant isolates by agar dilution method; in short: as §2
[9] = system: Bacteroides thetaiotaomicron; assay: Antimicrobial activity against Bacteroides thetaiotaomicron by agar dilution method; in short: as §1
[10] = system: Bacteroides thetaiotaomicron; assay: Antimicrobial activity against Bacteroides thetaiotaomicron assessed as resistant isolates by agar dilution method; in short: as §2
[11] = system: Bacteroides uniformis; assay: Antimicrobial activity against Bacteroides uniformis by agar dilution method; in short: as §1
[12] = system: Bacteroides uniformis; assay: Antimicrobial activity against Bacteroides uniformis assessed as resistant isolates by agar dilution method; in short: as §2
[13] = system: Phocaeicola vulgatus; assay: Antimicrobial activity against Bacteroides vulgatus by agar dilution method; in short: as §1
[14] = system: Phocaeicola vulgatus; assay: Antimicrobial activity against Bacteroides vulgatus assessed as resistant isolates by agar dilution method; in short: as §2
[15] = system: Bacteroides eggerthii; assay: Antimicrobial activity against Bacteroides eggerthii by agar dilution method; in short: as §1
[16] = system: Bacteroides eggerthii; assay: Antimicrobial activity against Bacteroides eggerthii assessed as resistant isolates by agar dilution method; in short: as §2
[17] = system: Parabacteroides merdae; assay: Antimicrobial activity against Bacteroides merdae by agar dilution method; in short: as §1
[18] = system: Parabacteroides merdae; assay: Antimicrobial activity against Bacteroides merdae assessed as resistant isolates by agar dilution method; in short: as §2
[19] = system: Bacteroides nordii; assay: Antimicrobial activity against Bacteroides nordii by agar dilution method; in short: as §1
[20] = system: Bacteroides nordii; assay: Antimicrobial activity against Bacteroides nordii assessed as resistant isolates by agar dilution method; in short: as §2
[21] = system: Clostridioides difficile; assay: Antimicrobial activity against Clostridium difficile by agar dilution method
[22] = system: Clostridium perfringens; assay: Antimicrobial activity against Clostridium perfringens by agar dilution method
[23] = system: [Clostridium] innocuum; assay: Antimicrobial activity against Clostridium innocuum by agar dilution method
[24] = system: [Clostridium] innocuum; assay: Antimicrobial activity against Clostridium innocuum assessed as resistant isolates by agar dilution method; details: pooled result: one value given for 4 cell lines, strains, targets or settings
[25] = system: Clostridium paraputrificum; assay: Antimicrobial activity against Clostridium paraputrificum by agar dilution method
[26] = system: Clostridium subterminale; assay: Antimicrobial activity against Clostridium subterminale by agar dilution method
[27] = system: Clostridium tertium; assay: Antimicrobial activity against Clostridium tertium by agar dilution method
[28] = system: Finegoldia magna; assay: Antimicrobial activity against Finegoldia magna by agar dilution method
In short: (§3)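 Gram-positive anaerobes were tested by CLSI agar dilution on brucella agar enriched with 5% lysed defibrinated sheep blood and 1 μg/ml vitamin K1. Inoculum was log-phase growth at 0.5 McFarland, about 10^5 CFU/spot by replicator. Incubation was anaerobic, 37°C, 48 h. MIC was the lowest concentration with a marked growth change versus the drug-free plate. Eubacterium lentum ATCC 43055 was the control, and tests were repeated if it fell outside the CLSI range.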

[29] = system: Finegoldia magna; assay: Antimicrobial activity against Finegoldia magna assessed as resistant isolates by agar dilution method
In short: (§4)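 Agar dilution following CLSI on brucella agar with 5% lysed defibrinated sheep blood and 1 μg/ml vitamin K1, plates made on test day. Log-phase cells at 0.5 McFarland, about 10^5 CFU/spot by Steers replicator, 48 h anaerobic at 37°C. MIC read as the lowest concentration causing a marked growth change versus control. Resistance counted by CLSI anaerobe breakpoints. Eubacterium lentum ATCC 43055 served as control.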

[30] = system: Peptoniphilus asaccharolyticus; assay: Antimicrobial activity against Peptoniphilus asaccharolyticus by agar dilution method; in short: as §3
[31] = system: Peptoniphilus asaccharolyticus; assay: Antimicrobial activity against Peptoniphilus asaccharolyticus assessed as resistant isolates by agar dilution method; details: pooled result: one value given for 4 cell lines, strains, targets or settings; in short: as §4
[32] = system: Parvimonas micra; assay: Antimicrobial activity against Micromonas micros by agar dilution method; in short: as §3
[33] = system: Anaerococcus prevotii; assay: Antimicrobial activity against Anaerococcus prevotii by agar dilution method; in short: as §3
[34] = system: Peptostreptococcus sp.; assay: Antimicrobial activity against Peptostreptococcus sp. by agar dilution method
In short: (§5)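 Log-phase isolates were adjusted to 0.5 McFarland, and about 10^5 CFU/spot was delivered by Steers replicator. Plates were incubated anaerobically at 37°C for 48 h. MIC was the lowest concentration giving a marked growth change versus the control plate. Eubacterium lentum ATCC 43055 was the QC strain, with repeats when out of range.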

[35] = system: Cutibacterium acnes; assay: Antimicrobial activity against Propionibacterium acnes by agar dilution method; in short: as §5
[36] = system: Cutibacterium acnes; assay: Antimicrobial activity against Propionibacterium acnes assessed as resistant isolates by agar dilution method; in short: as §4
[37] = system: Propionibacterium; assay: Antimicrobial activity against Propionibacterium sp. by agar dilution method; in short: as §5
[38] = system: Propionibacterium; assay: Antimicrobial activity against Propionibacterium sp. assessed as resistant isolates by agar dilution method; in short: as §4

C[C@@H](O)[C@H]1C(=O)N2C(C(=O)O)=C(S[C@@H]3CN[C@H](CNS(N)(=O)=O)C3)[C@H](C)[C@H]12 [DORIPENEM]
MIC50 [1]: 0.5 µg/mL (≈ 1.19 µM) | MIC90 [1]: 2 µg/mL (≈ 4.76 µM) | Activity [2]: 0% | MIC50 [3]: 0.5 µg/mL (≈ 1.19 µM) | MIC90 [3]: 2 µg/mL (≈ 4.76 µM) | Activity [4]: 0% | MIC50 [5]: 0.5 µg/mL (≈ 1.19 µM) | MIC90 [5]: 1 µg/mL (≈ 2.38 µM) | Activity [6]: 1.5% | MIC50 [7]: 0.5 µg/mL (≈ 1.19 µM) | MIC90 [7]: 2 µg/mL (≈ 4.76 µM) | Activity [8]: 0% | MIC50 [9]: 0.5 µg/mL (≈ 1.19 µM) | MIC90 [9]: 1 µg/mL (≈ 2.38 µM) | Activity [10]: 0% | MIC50 [11]: 0.5 µg/mL (≈ 1.19 µM) | MIC90 [11]: 1 µg/mL (≈ 2.38 µM) | Activity [12]: 0% | MIC50 [13]: 0.5 µg/mL (≈ 1.19 µM) | MIC90 [13]: 2 µg/mL (≈ 4.76 µM) | Activity [14]: 0% | MIC50 [15]: 0.5 µg/mL (≈ 1.19 µM) | MIC90 [15]: 1 µg/mL (≈ 2.38 µM) | Activity [16]: 0% | MIC50 [17]: 0.5 µg/mL (≈ 1.19 µM) | MIC90 [17]: 1 µg/mL (≈ 2.38 µM) | Activity [18]: 0% | MIC50 [19]: 0.5 µg/mL (≈ 1.19 µM) | MIC90 [19]: 1 µg/mL (≈ 2.38 µM) | Activity [20]: 0% | MIC [21]: 1 µg/mL (≈ 2.38 µM) | MIC [22]: 0.06 µg/mL (≈ 0.143 µM) | MIC50 [22]: 0.06 µg/mL (≈ 0.143 µM) | MIC90 [22]: 0.125 µg/mL (≈ 0.297 µM) | MIC50 [23]: 1 µg/mL (≈ 2.38 µM) | MIC90 [23]: 2 µg/mL (≈ 4.76 µM) | Activity [24]: 0% | MIC50 [25]: 1 µg/mL (≈ 2.38 µM) | MIC90 [25]: 2 µg/mL (≈ 4.76 µM) | MIC50 [26]: 1 µg/mL (≈ 2.38 µM) | MIC90 [26]: 2 µg/mL (≈ 4.76 µM) | MIC50 [27]: 1 µg/mL (≈ 2.38 µM) | MIC90 [27]: 2 µg/mL (≈ 4.76 µM) | MIC50 [28]: 0.125 µg/mL (≈ 0.297 µM) | MIC90 [28]: 0.125 µg/mL (≈ 0.297 µM) | Activity [29]: 0% | MIC [30]: 0.06 µg/mL (≈ 0.143 µM) | MIC50 [30]: 0.06 µg/mL (≈ 0.143 µM) | MIC90 [30]: 0.5 µg/mL (≈ 1.19 µM) | Activity [31]: 0% | MIC [32]: 0.06 µg/mL (≈ 0.143 µM) | MIC50 [32]: 0.06 µg/mL (≈ 0.143 µM) | MIC90 [32]: 0.5 µg/mL (≈ 1.19 µM) | MIC [33]: 0.06 µg/mL (≈ 0.143 µM) | MIC50 [33]: 0.06 µg/mL (≈ 0.143 µM) | MIC90 [33]: 0.5 µg/mL (≈ 1.19 µM) | MIC [34]: 0.06 µg/mL (≈ 0.143 µM) | MIC50 [34]: 0.06 µg/mL (≈ 0.143 µM) | MIC90 [34]: 0.5 µg/mL (≈ 1.19 µM) | MIC [35]: 0.06 µg/mL (≈ 0.143 µM) | MIC50 [35]: 0.06 µg/mL (≈ 0.143 µM) | MIC90 [35]: 0.06 µg/mL (≈ 0.143 µM) | Activity [36]: 0% | MIC [37]: 0.06 µg/mL (≈ 0.143 µM) | MIC50 [37]: 0.06 µg/mL (≈ 0.143 µM) | MIC90 [37]: 0.06 µg/mL (≈ 0.143 µM) | Activity [38]: 0%
